Source: PubChem BioAssay
The list is not random: actives were taken first. Their share in the collection is about 2.6%.
rRNA inh HTS – inhibitors of bacterial rRNA selective over humanized ribosomes. E. coli WT GFP vs humanized-ribosome RFP mutants, fluorescence, 24 h; stronger effect = lower value; DMSO median 0, no signal -100. GFP signal change (wild-type ribosome), % (test concentration not listed). 350,000 tested, 1.6% active;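 active means significant combined selectivity score with lowered wild-type GFP, culture density cut under 30%, mutant RFP and density less affected; inactive means any of these conditions unmet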
SR-BI HDL uptake – blocks mouse SR-BI lipid uptake from DiI-HDL | Q61009 | ldlA[mSR-BI] CHO cells, DiI-HDL uptake fluorescence, 3 h | inhibition, % at 12.5 µM | 320,000 tested, 0.96% active | AID 488896;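 active means mean replicate inhibition of at least 70% and a set share of replicates each scoring 70 or more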;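 further: 0% = median of neutral control wells and 100% = median of positive control wells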
Target sequence (Q61009 whole entry, looked up): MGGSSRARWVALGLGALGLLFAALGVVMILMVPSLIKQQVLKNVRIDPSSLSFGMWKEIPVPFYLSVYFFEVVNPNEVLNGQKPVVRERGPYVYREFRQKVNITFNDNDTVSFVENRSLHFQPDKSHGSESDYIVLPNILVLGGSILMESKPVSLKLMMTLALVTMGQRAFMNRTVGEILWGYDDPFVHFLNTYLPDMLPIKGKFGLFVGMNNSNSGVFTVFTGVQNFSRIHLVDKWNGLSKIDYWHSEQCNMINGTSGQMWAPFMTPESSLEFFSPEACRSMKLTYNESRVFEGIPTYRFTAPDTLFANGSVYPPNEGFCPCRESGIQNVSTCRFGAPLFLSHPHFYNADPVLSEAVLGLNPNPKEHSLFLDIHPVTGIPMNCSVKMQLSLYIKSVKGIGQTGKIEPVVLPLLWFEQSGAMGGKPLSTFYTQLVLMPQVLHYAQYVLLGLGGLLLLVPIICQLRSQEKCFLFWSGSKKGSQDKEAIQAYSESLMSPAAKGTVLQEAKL
Xi reactivation – reactivates the inactive X chromosome in mouse fibroblasts | XiGFP mouse fibroblasts, % GFP-positive cells imaging, 3 d; cells co-treated with 5-aza-dC sensitizer; scaled so ellipticine positive control = 100% | activation, % at 7.58 µM | 360,000 tested, 0.055% active;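 active means mean normalized replicate activation at least 10% and every replicate at or above 10%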;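 further: 0% = median of on-plate neutral control wells and 100% = ellipticine 6 µM median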
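Material: SV40-immortalized XiGFP fibroblast cells, line 68-5-11 | Buffer or medium: DMEM containing 5-aza-dC | Dosing: One concentration, pinned | Times: 3 d treatment, 15 min room-temperature fixation | Controls: Ellipticine 6 µM positive control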
dFosB act-1 – mouse delta FosB homodimer activation | activation, % at 25 µM | purified delta FosB, TAMRA-CDK5 oligo fluorescence polarization; percent of positive-control signal above neutral wells | 340,000 tested, 0.99% active;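 active means mean activation above about 17%, with every replicate also reaching it, limit read from the data, passing the limit was not always enough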
SR-BI DiI-HDL act – enhances SR-BI lipid uptake from DiI-HDL; CHO ldlA[mSR-BI] cells, DiI-HDL uptake fluorescence, 3 h; 100 = double the neutral-control signal; activation, % at 12.5 µM; 320,000 tested, 0.096% active;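 active means mean replicate activation of at least 60% and every replicate at or above 60%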;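 further: 0% = median plate neutral-control signal and 100% = twice that signal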
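Test system: SR-BI-overexpressing, LDLR-lacking CHO cells; Also added: labelled HDL, 10 µg/mL; Measured by: bottom-read cell fluorescence after medium removal, ex 550/em 595 nm; Timing: 3 h uptake period with compound, 37 °C; Buffer or medium: F12, 0.5% BSA, 25 mM HEPES; Doses: single compound concentration, delivered by pin transfer.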
PvdQ inh – P. aeruginosa PvdQ acylase inhibition. purified PvdQ acylase, fluorescence plate reader. AID 488965. 340,000 tested, 0.063% active. inhibition, % at 10 µM; in the data active means inhibition above about 30%, passing the limit was not always enough;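 further: 0% = vehicle neutral wells and 100% = reference inhibitor wells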
dFosB act-2 – activators of mouse delta FosB homodimer DNA binding. purified delta FosB, TAMRA-CDK5 oligo fluorescence polarization; normalised: neutral wells 0, positive control 100. activation, % at 24.9 µM. shares compounds with dFosB act-1. 2,400 tested, under 10 active;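 active means highest replicate activation at or above 34% and every replicate reaching that threshold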;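 further: higher polarization means more probe DNA bound by delta FosB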
Active calls of the source: *; x = not tested or not shown.

SMILES	rRNA inh HTS	SR-BI HDL uptake	Xi reactivation	dFosB act-1	SR-BI DiI-HDL act	PvdQ inh	dFosB act-2
Cc1ccc(-c2csc3ncnc(NCCC(=O)O)c23)cc1	-10	-14	0	1	14	-10	x
Oc1ccc2ccccc2c1-c1sc(Nc2ccccc2)n[n+]1-c1ccc(F)cc1	8	26	0	10	-26	-6	x
CCCn1nc(C(=O)Nc2cc(S(=O)(=O)Nc3ccc(OC)cc3)ccc2O)c2ccccc2c1=O	-12	-2	0	21*	2	-9	2
CCCOc1ccc(C(=O)Nc2ccc(S(=O)(=O)Nc3onc(C)c3C)cc2)cc1	-30	-12	0	-8	12	8	x
O=C(CN1c2ccccc2Sc2ccccc21)N/N=C/c1ccc(Cl)cc1Cl	29	27	0	-7	-27	-2	x
O=C(C[C@@H]1CC[C@@H](NC(=O)Nc2cc(F)ccc2F)[C@H](CO)O1)NCCCN1CCOCC1	3	x	-1	x	x	x	x
O=C(O)COc1ccccc1C=NNc1ccc([N+](=O)[O-])cc1S(=O)(=O)Nc1ccc(Cl)cc1	-23	26	0	-12	-26	-9	x
COc1ccccc1-c1oc2ccccc2c1C#CC1(N)CCCCC1	-31	2	0	24*	-2	-7	-1
O=C(Nc1nc2c(Cl)cccc2s1)C1CC1	-1	-28	0	-9	28	-11	x
Cc1cccc(NC(=O)/C(C#N)=C/c2cn(CC(=O)NCc3ccco3)c3ccccc23)c1C	x	30	0	37*	-30	12	0
Cc1ccc2nc(N(CCCN(C)C)C(=O)c3ccc4c(c3)CCCC4)sc2c1	x	0	0	1	0	2	x
CCCn1c(N)c(C(=O)CSc2n[nH]c(-c3ccc(C)cc3)n2)c(=O)[nH]c1=O	4	14	0	28*	-14	-9	-2
COc1cccc(C=NNC(=O)c2ccncc2)c1O	-12	31	0	4	-31	-6	x
C=Cn1cc[n+](CC(=O)c2cccs2)c1	2	-13	0	6	13	8	x
C/C(=N\N=C(/N)SC1CC(=O)N(c2ccc(Cl)c(Cl)c2)C1=O)c1cccs1 (stereo not given)	-39*	59	x	25*	-59	-9	3
CCCN(C)C[C@H]1Oc2ncc(-c3cccc(C(=O)N(C)C)c3)cc2C(=O)N([C@@H](C)CO)C[C@@H]1C	x	x	-1	x	x	x	x
Cc1ccc(CNC(=O)Cn2c(=O)n(-c3ccccc3)c(=O)c3sccc32)cc1	10	-24	0	21*	24	7	-9
COc1ccc(S(=O)(=O)Nc2c(C)c(C)cc3c2ncn3C)cc1	5	-7	0	-6	7	-2	x
O=C(Oc1ccc(/C=N/NC(=O)c2ccccn2)cc1)c1cccc(Br)c1	7	8	0	19*	-8	-9	4
CCC(C)(C)C1CCC2(CC1)NC(=O)N(CC(=O)Nc1nc(-c3ccc(C)cc3)cs1)C2=O (stereo not given)	x	28	x	34*	-28	-9	5
Cc1ccccc1Cn1c(=O)n(CCC(=O)NCc2ccc3c(c2)OCO3)c(=O)c2ccccc21	x	-5	x	60*	5	-7	-1
CC1CCc2sc(C(=O)N/N=C/c3ccc([N+](=O)[O-])cc3)cc2C1 (stereo not given)	x	-10	0	17*	10	-6	-2
CCOC(=O)c1c(C)[nH]c2cc(Br)c(OC)cc12	x	15	x	18*	-15	-13	5
CCOc1ccc(NC(=O)CN(C)C(=O)CCNC(=O)c2ccc(Br)cc2)cc1OCC	7	59	0	-8	-59	9	x
CCOc1ccc(CC(=O)Nc2c(C(=O)Nc3ccccc3)oc3ccccc23)cc1OCC	x	28	x	27*	-28	5	2
SMILES	rRNA inh HTS	SR-BI HDL uptake	Xi reactivation	dFosB act-1	SR-BI DiI-HDL act	PvdQ inh	dFosB act-2
Oc1ccc(C[C@H]2CNC(=S)N2CC2CCCN2C[C@H](Cc2ccc(O)cc2)N2C[C@H](Cc3ccccc3)N(CCc3ccccc3)C2=S)cc1 (stereo not given in full)	5	-6	0	65*	6	-20	6
CNC[C@H]1OCc2cn(nn2)CCCC(=O)N([C@H](C)CO)C[C@H]1C	1	x	0	x	x	x	x
Cc1ccc(OCC(=O)N2CCc3ccccc3C2)c(Br)c1	-39	-4	0	-4	4	8	x
COc1ccc(NS(=O)(=O)c2cccc(C(=O)OCC(=O)Nc3cc(C)on3)c2)cc1	x	12	x	20*	-12	8	-1
O=C(Nc1cc(S(=O)(=O)Nc2ccccc2Cl)ccc1O)c1cc2c(s1)CCCC2	-11	x	0	32*	x	-14	3
O=C(N/N=C/c1ccco1)c1cc2ccccc2o1	2	-16	0	-9	16	-3	x
Cc1ccc2nc3c(c(Nc4ccc5c(c4)OCCO5)c2c1)CCC3	-57	18	0	30*	-18	4	2
CCN(CC(=O)Nc1c(F)cccc1F)C(=O)CSc1ccccc1	3	-12	0	3	12	-18	x
CCOc1ccccc1CNC(=O)C1CCN(c2nnc(C)c3c(C)n(-c4ccc(C)cc4)nc23)CC1	-3	59	0	85*	-59	-6	5
COc1ccc(Cl)cc1N1C(=O)CC(Sc2ccccc2N)C1=O (stereo not given)	2	37	0	38*	-37	-2	-5
O=C(COc1ccc(Cl)cc1Cl)Nc1c(-c2cccs2)nc2ccccn12	x	-9	0	119*	9	-13	2
O=C(COC(=O)CNC(=O)c1sc2ccccc2c1Cl)Nc1c(Cl)cc(Cl)cc1Cl	4	-1	0	40*	1	-1	8
COc1ccc(Cl)cc1NC(=O)Cn1nnc(C(=O)NCc2ccc3c(c2)OCO3)c1N	-1	22	0	39*	-22	3	0
Cc1ccc(C)c(NC(=O)COC(=O)c2ccc3c(c2)OCCO3)c1	4	-10	0	33*	10	-23	-14
COc1ccc(/C=C/C(=O)OCC(=O)Nc2c(C)cccc2C)cc1	17	-15	0	25*	15	-10	-14
O=[N+]([O-])c1ccccc1S(=O)(=O)Nc1ccc(S(=O)(=O)Nc2nccs2)cc1	13	x	0	3	x	-4	x
